Data taken from ChEMBL document CHEMBL1125815, “2-Phenyl-3H-imidazo[4,5-b]pyridine-3-acetamides as non-benzodiazepine anticonvulsants and anxiolytics” (J Med Chem, 1991).

What was measured:
[1] = target: GABA-A receptor; anion channel; assay: Displacement of [3H]flunitrazepam from GABA-A benzodiazepine receptor of rat cerebral cortex membrane; type: tissue-based
Method in brief: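 Rat cerebral cortex P2+P3 membranes (fresh tissue, two freeze-thaw-wash cycles to remove endogenous GABA), 0.4 mg protein. Incubated with 1 nM [3H]flunitrazepam and six concentrations (1 × 10^-5 – 1 × 10^-10 M) for 30 min at 4 °C. Filtered on GF/b filters and counted. […] IC50 from log-logit regression, mean of replicates.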

Mus musculus [2] = species on record: Mus musculus; assay: Anticonvulsant activity against pentylenetetrazole-induced clonic seizures in mice; type: functional; settings: Mus musculus; read-out: ED50
Method in brief: (§1)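 Female adult ICR mice, groups of eight, given test compound ip (100 mg/kg screen) in 0.5% aqueous methylcellulose or vehicle. Challenged 30 min later with pentyletetrazole 80 mg/kg sc and scored for clonic seizures.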

[3] = target: GABA-A receptor; anion channel; assay: Displacement of [3H]-diazepam from GABA-A benzodiazepine receptor of rat cerebral cortex membrane; type: tissue-based
Method in brief: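 Membranes skipped the freeze-thaw-wash cycles, so endogenous GABA was retained. Six concentrations (1 × 10^-5 – 1 × 10^-10 M), 30 min at 4 °C, glass-fiber filtration and scintillation counting. IC50 from log-logit regression.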

Mus musculus [4] = assay: Compound was tested for anticonvulsant activity against pentylenetetrazole-induced clonic seizures in mice on intraperitoneal administration; type: functional; settings: ip; method in brief: as §1
Mus musculus [5] = assay: Compound was tested for anticonvulsant activity against pentylenetetrazole-induced clonic seizures in mice at dose 80 mg/kg.
Mus musculus [6] = species on record: Mus musculus; assay: Neurotoxicity against mice in rotarod test; type: toxicity, organism-based; settings: in vivo
Method in brief: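 Groups of five randomly selected mice were dosed 30 min before being placed on a knurled 28-mm rod rotating at 6 rpm. Failure to stay on the rod for 1 min was scored as neurotoxic. ED50 (mg/kg ip) and confidence limits came from probit analysis.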

Mus musculus [7] = species on record: Mus musculus; assay: Anxiolytic activity by light/dark exploratory behavioral test in mice; type: functional
Method in brief: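 Mice were dosed 30 min before testing, then placed individually in a two-compartment light/dark activity chamber and left undisturbed for 5 min. Time spent in each compartment was compared with vehicle-treated mice by Dunnett's t test. Minimal effective dose and sedative dose reported in mg/kg ip.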

Mus musculus [8] = species on record: Mus musculus; assay: Potentiation of ethanol (EtOH) induced sleep time in mice; type: functional; settings: read-out: MED
Method in brief: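 Compound given orally; the minimal effective dose (mg/kg po) for potentiating ethanol-induced sleep time in mice was reported.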

Rattus norvegicus = species on record: Rattus norvegicus; assay: Anxiolytic activity by vogel punished drinking test in rats; type: functional; settings: read-out: MED
Method in brief: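 Modified Vogel conflict test. Rats were water-deprived for 48 h with food available. A drinkometer delivered a 0.65 mA shock after every 20th lick during a 3-min session starting at the first shock. Total shocks were compared with vehicle-treated rats by Dunnett's t test. Minimal effective dose reported in mg/kg ip.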

Mus musculus [9] = assay: Anticonvulsant activity against picrotoxin-induced clonic seizures in mice at 3.2 mg/kg sc; type: functional; settings: route subcutaneous
Mus musculus [10] = assay: Compound was tested for anticonvulsant activity against bicuculline-induced clonic seizures in mice at 2.7 mg/kg sc; type: functional; settings: route subcutaneous
Mus musculus [11] = species on record: Mus musculus; assay: Compound was tested for anticonvulsant activity against maximal electroshock-induced […] seizures in mice at 50mA, 200 ms; type: functional
Mus musculus [12] = assay: Compound was tested for anticonvulsant activity against pentylenetetrazole-induced clonic seizures in mice at 80 mg/kg sc; type: functional; settings: route subcutaneous; method in brief: as §1
Mus musculus [13] = assay: Compound was tested for anticonvulsant activity against pentylenetetrazole-induced clonic seizures in mice; conv = 'convulsant at 10 mg/kg'; type: functional, organism-based; set-up: dose 10 mg/kg; method in brief: as §1

| Compound | IC50 [1] [µM] | ED50 (Mus musculus [2]) [mg/kg] | also measured |
| --- | --- | --- | --- |
| CN(C)C(=O)CCn1c(-c2ccc(Cl)cc2)nc2cccnc21 | 9.3 | 29.4 |  |
| CN(C)C(=O)Cn1c(-c2ccc(C(F)(F)F)cc2)nc2cccnc21 |  | 3.2 | IC50 [3]: 3.7 µM |
| NC(=O)Cn1c(-c2ccc(Br)cc2)nc2cccnc21 | > 10 | 17.8 |  |
| CN(C)C(=O)Cn1c(-c2ccc(Cl)cc2)nc2cccnc21 | 3.6 |  | ED50 (Mus musculus [4]): 4.1 mg/kg |
| CN(C)C(=O)Cn1c(-c2ccc(Br)o2)nc2cccnc21 | 0.2 | 100 |  |
| NC(=O)Cn1c(-c2ccc(C(F)(F)F)cc2)nc2cccnc21 | > 10 | 11.7 |  |
| Cc1ccc(-c2nc3cccnc3n2CC(N)=O)cc1 | 4.5 | 50.5 |  |
| CNC(=O)Cn1c(-c2ccc(Cl)cc2)nc2cccnc21 | 1.6 | 12.5 |  |
| CN(C)C(=O)Cn1c(-c2ccc(Cl)cc2)nc2ccc[n+]([O-])c21 | > 10 | 20 |  |
| O=C(O)CCCNC(=O)Cn1c(-c2ccc(Cl)cc2)nc2cccnc21 | > 10 |  |  |
| NC(=O)Cn1c(-c2cccc(Cl)c2)nc2cccnc21 |  |  | IC50 [3]: < 10 µM |
| CN(C)C(=O)Cn1c(-c2ccc(Cl)cc2)nc2c(Cl)ccnc21 | > 10 |  |  |
| CN(C)C(=O)Cn1c(-c2ccc(Br)s2)nc2cccnc21 | 2.5 |  | ED50 (Mus musculus [4]): 100 mg/kg |
| O=C(Cn1c(-c2ccc(Cl)cc2)nc2cccnc21)Nc1cccnc1 |  | 100 | IC50 [3]: 0.23 µM |
| CN1CCN(C(=O)Cn2c(-c3ccc(Cl)cc3)nc3cccnc32)CC1 | > 10 |  | ED50 (Mus musculus [4]): 100 mg/kg |
| CN1C(=O)CN=C(c2ccccc2)c2cc(Cl)ccc21 [DIAZEPAM] |  | 0.9 | ED50 (Mus musculus [5]): 0.2 mg/kg; ED50 (Mus musculus [6]): 1.7 mg/kg; Sedative dose (Mus musculus [7]): 10 mg/kg; minimal effective dose (Mus musculus [7]; read-out: MED): 1 mg/kg; minimal effective dose (Mus musculus [8]): 2.5 mg/kg; minimal effective dose (Rattus norvegicus): 1 mg/kg |
| CCC1(c2ccccc2)C(=O)NC(=O)NC1=O [PHENOBARBITAL] |  |  | ED50 (Mus musculus [9]): 27.5 mg/kg; ED50 (Mus musculus [10]): 37.7 mg/kg; ED50 (Mus musculus [11]): 21.8 mg/kg; ED50 (Mus musculus [12]): 13.2 mg/kg |
| CN(C)C(=O)Cn1c(-c2ccc(Cl)cc2Cl)nc2cccnc21 | > 10 |  | ED50 (Mus musculus [13]): Convulsant |

| Compound | IC50 [1] [µM] | ED50 (Mus musculus [2]) [mg/kg] | also measured |
| --- | --- | --- | --- |
| CN(C)CCCNC(=O)Cn1c(-c2ccc(Cl)cc2)nc2cccnc21 | > 10 | 64 |  |
| O=C(O)CNC(=O)Cn1c(-c2ccc(Cl)cc2)nc2cccnc21 |  |  | IC50 [3]: 7.1 µM |
| CCCNC(=O)Cn1c(-c2ccc(Cl)cc2)nc2cccnc21 |  | 37.5 | IC50 [3]: 1.26 µM |
| CC(=O)N1CCN(C(=O)Cn2c(-c3ccc(Cl)cc3)nc3cccnc32)CC1 | 6.4 |  | ED50 (Mus musculus [4]): 100 mg/kg |
| CCN(CC)C(=O)Cn1c(-c2ccc(Cl)cc2)nc2cccnc21 | 1.8 | 16 |  |
| CN(C)C(=O)Cn1c(-c2ccco2)nc2cccnc21 | > 10 | > 100 |  |
| O=C(Cn1c(-c2ccc(Cl)cc2)nc2cccnc21)N1CCOCC1 | 4.1 | 11.5 |  |
| CN(C)C(=O)Cn1c(-c2ccc(Cl)cc2)nc2cnccc21 | > 10 |  |  |
| CN(C)C(=O)Cn1c(-c2ccc(Cl)cc2)nc2ccncc21 | > 10 |  |  |
| CN(C)C(=O)Cn1c(-c2ccsc2)nc2cccnc21 | > 10 | 38 |  |
| CNC1=Nc2ccc(Cl)cc2C(c2ccccc2)=[N+]([O-])C1 [CHLORDIAZEPOXIDE] | 0.71 | 1.9 |  |
| CN(C)C(=O)Cn1c(-c2ccc([N+](=O)[O-])cc2)nc2cccnc21 | > 10 | 47 |  |
| COc1ccc(-c2nc3cccnc3n2CC(=O)N(C)C)cc1 | 8.5 | 39.5 |  |
| O=C(Cn1c(-c2ccc(Cl)cc2)nc2cccnc21)Nc1ccccc1 | > 10 |  |  |
| Cc1ccc(-c2nc3cccnc3n2CC(=O)N(C)C)cc1 | 1.75 | 4.7 |  |
| CCOC(=O)N1CCN(C(=O)Cn2c(-c3ccc(Cl)cc3)nc3cccnc32)CC1 | 5.1 |  |  |
| CCCCN(CCCC)C(=O)Cn1c(-c2ccc(Cl)cc2)nc2cccnc21 | 0.9 |  | ED50 (Mus musculus [4]): 38 mg/kg |
| NC(=O)Cn1c(-c2ccc(Cl)cc2)nc2ncccc21 | > 10 |  |  |
